Values after ≈ are worked out from the molar mass of the structure shown.
Tests used:
[1] = Lipophilicity, log D of compound at 7.4 by LC-MS analysis; assay type: physicochemical; conditions: pH 7.4
In short: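 ChromlogD at pH 7.4: retention time on an LCMS system with an aqueous mobile phase, converted to lipophilicity with a calibration curve.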

[2] = biological target: T1, Mucosa-associated lymphoid tissue lymphoma translocation protein 1 (Homo sapiens, UniProt Q9UDY8); test: Inhibition of human MALT1 assessed as cleavage of substrate using fluorescent labeled Ac-LRSR-Rh110 peptide as substrate incubated for 30 mins followed by substrate addition and measured after 3 to 4 hrs by FRET assay
T1 sequence (Q9UDY8 whole entry): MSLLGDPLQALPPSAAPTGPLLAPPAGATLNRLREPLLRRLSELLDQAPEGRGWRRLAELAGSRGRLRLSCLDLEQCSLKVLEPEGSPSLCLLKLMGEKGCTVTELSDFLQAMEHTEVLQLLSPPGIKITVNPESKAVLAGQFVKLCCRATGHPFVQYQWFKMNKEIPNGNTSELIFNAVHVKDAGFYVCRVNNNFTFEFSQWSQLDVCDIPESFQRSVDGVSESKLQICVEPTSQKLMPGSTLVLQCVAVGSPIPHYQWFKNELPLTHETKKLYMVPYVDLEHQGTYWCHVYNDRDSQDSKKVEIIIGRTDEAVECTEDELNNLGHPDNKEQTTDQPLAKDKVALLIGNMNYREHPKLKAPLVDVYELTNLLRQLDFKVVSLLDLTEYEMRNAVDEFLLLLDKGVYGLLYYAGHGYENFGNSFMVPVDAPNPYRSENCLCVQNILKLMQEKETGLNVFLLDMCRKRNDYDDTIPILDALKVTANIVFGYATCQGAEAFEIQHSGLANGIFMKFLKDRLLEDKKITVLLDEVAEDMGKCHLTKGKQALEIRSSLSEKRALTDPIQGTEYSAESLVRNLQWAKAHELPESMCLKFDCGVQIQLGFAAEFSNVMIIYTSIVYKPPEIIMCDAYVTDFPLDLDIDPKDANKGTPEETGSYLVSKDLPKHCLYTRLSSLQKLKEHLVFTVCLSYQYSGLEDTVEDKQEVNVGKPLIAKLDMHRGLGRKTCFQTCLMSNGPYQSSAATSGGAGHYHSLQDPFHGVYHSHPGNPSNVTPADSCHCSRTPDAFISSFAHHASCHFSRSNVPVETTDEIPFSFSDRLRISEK
In short: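 Fluorogenic MALT1 cleavage assay with the tetrapeptide LRSR carrying rhodamine 110 and a non-fluorescent quencher; signal read as FRET. Horseradish peroxidase and resazurin redox counter-assays used to exclude artefacts. Values are the mean of at least three independent measurements, with standard deviation.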

[3] = Metabolic stability in human liver microsomes assessed as intrinsic clearance by LC-MS/MS analysis; assay type: ADME, Microsome; conditions: read-out: CLH
In short: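 Human liver microsomes, compound incubated; intrinsic clearance from disappearance of the parent compound over time.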

[4] = biological target: T1, Mucosa-associated lymphoid tissue lymphoma translocation protein 1; test: Inhibition of human MALT1 in human MCF7 cells assessed as MALT1 mediated cleavage of human A20 in cytosol by fluorescence microscopy; assay type: subcellular
In short: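 Cellular MALT1 activity in MCF7 cells, read as inhibition of MALT1-mediated cleavage of human A20.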

[5] = Metabolic stability in rat hepatocyte assessed as intrinsic clearance by LC-MS/MS analysis; assay type: ADME, cell-based; conditions: hepatocytes
In short: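 Rat hepatocytes, compound incubated; intrinsic clearance (per 10⁶ cells) from disappearance of the parent compound over time.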

[6] = Solubility of compound in PBS at pH 7.4 incubated for 20 to 24 hrs under shaking condition by LC-MS analysis; assay type: physicochemical; conditions: time 20-24 hrs
In short: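 Dried-DMSO solubility: 10 mM DMSO stock dried down, residue resolubilized in 0.1 M phosphate buffer, pH 7.4.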

Cytochrome P450 2C19 = Cytochrome P450 2C19 (Homo sapiens, UniProt P33261); test: Inhibition of CYP2C19 (unknown origin); assay type: ADME
[7] = biological target: Voltage-gated inwardly rectifying potassium channel KCNH2 (Homo sapiens, UniProt Q12809); test: Inhibition of human ERG; assay type: toxicity
Cytochrome P450 1A2 = biological target: T2, Cytochrome P450 1A2 (Homo sapiens, UniProt P05177); test: Inhibition of CYP1A2 (unknown origin); assay type: ADME
T2 sequence (P05177 whole entry): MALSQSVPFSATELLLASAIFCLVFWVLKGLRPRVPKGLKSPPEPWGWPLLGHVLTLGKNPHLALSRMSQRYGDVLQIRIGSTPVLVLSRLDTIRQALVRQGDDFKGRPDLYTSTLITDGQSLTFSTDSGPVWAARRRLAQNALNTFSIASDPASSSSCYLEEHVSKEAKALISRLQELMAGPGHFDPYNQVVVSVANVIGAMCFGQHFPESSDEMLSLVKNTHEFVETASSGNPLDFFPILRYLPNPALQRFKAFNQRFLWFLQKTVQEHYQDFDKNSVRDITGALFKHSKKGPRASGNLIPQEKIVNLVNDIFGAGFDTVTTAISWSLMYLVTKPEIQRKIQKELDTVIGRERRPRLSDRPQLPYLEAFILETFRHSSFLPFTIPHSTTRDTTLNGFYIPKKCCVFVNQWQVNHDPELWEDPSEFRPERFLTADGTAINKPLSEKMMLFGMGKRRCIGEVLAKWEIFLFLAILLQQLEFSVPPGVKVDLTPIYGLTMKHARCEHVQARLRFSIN

Cytochrome P450 2C9 = Cytochrome P450 2C9 (Homo sapiens, UniProt P11712); test: Inhibition of CYP2C9 (unknown origin); assay type: ADME
Cytochrome P450 2D6 = Cytochrome P450 2D6 (Homo sapiens, UniProt P10635); test: Inhibition of CYP2D6 (unknown origin); assay type: ADME
Cytochrome P450 3A4 = Cytochrome P450 3A4 (Homo sapiens, UniProt P08684); test: Inhibition of CYP3A4 (unknown origin); assay type: ADME
[8] = Passive permeability of compound across apical to basolateral in human Caco2 cells at 10 uM and measured upto 120 mins by LC-MS/MS analysis; assay type: ADME, cell-based; conditions: Caco-2
In short: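 Apical-to-basolateral passive permeability across Caco-2 monolayers, run in the presence of inhibitors of the efflux transporters P-gp, BCRP and MRP2.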

[9] = Volume of distribution at steady state in Wistar Han rat at 0.9 mg/kg, po or 0.5 mg/kg, iv; assay type: ADME, organism-based; conditions: in vivo
[10] = Oral bioavailability in Wistar Han rat at 0.9 mg/kg; assay type: ADME, organism-based; conditions: in vivo
[11] = Half life in Wistar Han rat at 0.9 mg/kg, po or 0.5 mg/kg, iv; assay type: ADME, organism-based; conditions: in vivo
[12] = AUC in Wistar Han rat at 0.9 mg/kg, po or 0.5 mg/kg, iv; assay type: ADME, organism-based; design: dose 0.9 mg/kg, route po; conditions: in vivo

Sequence of Cytochrome P450 2D6 (P10635 whole entry): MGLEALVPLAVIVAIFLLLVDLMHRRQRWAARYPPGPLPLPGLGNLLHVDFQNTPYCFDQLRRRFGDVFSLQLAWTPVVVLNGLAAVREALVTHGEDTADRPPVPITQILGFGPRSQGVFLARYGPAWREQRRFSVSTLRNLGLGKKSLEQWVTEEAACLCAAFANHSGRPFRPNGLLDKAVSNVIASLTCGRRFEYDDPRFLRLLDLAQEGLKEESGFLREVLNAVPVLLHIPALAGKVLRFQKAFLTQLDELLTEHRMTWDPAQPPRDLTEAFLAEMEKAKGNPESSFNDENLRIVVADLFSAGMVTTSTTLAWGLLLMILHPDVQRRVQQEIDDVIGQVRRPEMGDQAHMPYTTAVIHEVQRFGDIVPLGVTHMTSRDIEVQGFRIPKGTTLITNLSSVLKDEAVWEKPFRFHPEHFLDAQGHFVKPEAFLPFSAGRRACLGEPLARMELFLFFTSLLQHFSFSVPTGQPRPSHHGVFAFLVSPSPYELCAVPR
Sequence of Voltage-gated inwardly rectifying potassium channel KCNH2 (Q12809 whole entry): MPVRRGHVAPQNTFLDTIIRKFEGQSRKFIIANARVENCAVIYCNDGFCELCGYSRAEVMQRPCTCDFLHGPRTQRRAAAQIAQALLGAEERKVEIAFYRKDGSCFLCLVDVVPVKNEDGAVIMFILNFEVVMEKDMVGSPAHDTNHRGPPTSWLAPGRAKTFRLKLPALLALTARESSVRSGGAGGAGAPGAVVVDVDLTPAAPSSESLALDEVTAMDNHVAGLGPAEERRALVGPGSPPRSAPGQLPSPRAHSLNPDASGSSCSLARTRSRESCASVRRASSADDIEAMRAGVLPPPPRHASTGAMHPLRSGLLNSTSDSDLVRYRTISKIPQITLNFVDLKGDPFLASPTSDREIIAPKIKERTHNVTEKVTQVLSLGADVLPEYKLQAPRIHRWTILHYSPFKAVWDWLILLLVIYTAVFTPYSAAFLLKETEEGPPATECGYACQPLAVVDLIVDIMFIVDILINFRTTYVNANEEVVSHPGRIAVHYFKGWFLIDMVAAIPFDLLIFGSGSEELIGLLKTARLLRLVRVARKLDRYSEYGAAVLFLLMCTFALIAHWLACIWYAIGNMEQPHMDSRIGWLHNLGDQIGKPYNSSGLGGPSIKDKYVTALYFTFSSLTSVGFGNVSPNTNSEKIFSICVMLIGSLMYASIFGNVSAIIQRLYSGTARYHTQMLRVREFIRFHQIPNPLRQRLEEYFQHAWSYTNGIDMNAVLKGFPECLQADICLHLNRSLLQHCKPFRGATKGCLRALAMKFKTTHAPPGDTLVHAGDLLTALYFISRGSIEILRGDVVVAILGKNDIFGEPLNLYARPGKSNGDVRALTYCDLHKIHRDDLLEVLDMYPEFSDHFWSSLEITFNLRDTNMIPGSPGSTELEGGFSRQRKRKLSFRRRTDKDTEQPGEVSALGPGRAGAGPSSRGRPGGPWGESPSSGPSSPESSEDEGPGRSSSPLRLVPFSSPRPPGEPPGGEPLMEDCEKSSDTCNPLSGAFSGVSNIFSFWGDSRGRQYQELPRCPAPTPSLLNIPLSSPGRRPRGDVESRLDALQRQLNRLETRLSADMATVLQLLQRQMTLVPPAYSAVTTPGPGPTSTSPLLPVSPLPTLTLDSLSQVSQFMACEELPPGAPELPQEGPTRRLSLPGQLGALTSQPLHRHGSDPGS
Sequence of Cytochrome P450 3A4 (P08684 whole entry): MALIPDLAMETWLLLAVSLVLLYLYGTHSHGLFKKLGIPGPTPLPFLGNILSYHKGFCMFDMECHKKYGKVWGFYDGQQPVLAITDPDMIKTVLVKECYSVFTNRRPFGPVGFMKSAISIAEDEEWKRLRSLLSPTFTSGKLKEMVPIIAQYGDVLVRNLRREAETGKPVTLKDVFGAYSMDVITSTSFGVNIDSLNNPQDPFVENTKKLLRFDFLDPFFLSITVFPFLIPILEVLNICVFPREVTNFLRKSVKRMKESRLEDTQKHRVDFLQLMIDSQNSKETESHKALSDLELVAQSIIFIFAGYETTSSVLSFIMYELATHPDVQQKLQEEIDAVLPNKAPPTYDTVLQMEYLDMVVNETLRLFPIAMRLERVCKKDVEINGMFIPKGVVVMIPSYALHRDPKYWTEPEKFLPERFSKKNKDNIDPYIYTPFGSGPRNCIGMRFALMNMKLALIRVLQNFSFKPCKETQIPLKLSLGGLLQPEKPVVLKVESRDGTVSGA
Sequence of Cytochrome P450 2C9 (P11712 whole entry): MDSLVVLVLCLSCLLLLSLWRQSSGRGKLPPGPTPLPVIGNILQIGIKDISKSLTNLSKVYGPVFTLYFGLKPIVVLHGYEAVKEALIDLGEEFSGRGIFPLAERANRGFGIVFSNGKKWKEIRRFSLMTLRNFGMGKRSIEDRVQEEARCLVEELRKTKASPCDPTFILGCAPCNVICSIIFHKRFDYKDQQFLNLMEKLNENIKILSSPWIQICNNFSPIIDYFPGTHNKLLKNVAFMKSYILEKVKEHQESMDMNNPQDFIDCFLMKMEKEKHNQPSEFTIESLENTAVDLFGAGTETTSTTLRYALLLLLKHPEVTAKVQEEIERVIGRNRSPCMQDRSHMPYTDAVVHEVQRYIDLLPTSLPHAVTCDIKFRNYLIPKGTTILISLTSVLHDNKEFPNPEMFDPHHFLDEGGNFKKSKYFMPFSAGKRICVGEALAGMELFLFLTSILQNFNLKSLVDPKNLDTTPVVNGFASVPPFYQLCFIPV
Sequence of Cytochrome P450 2C19 (P33261 whole entry): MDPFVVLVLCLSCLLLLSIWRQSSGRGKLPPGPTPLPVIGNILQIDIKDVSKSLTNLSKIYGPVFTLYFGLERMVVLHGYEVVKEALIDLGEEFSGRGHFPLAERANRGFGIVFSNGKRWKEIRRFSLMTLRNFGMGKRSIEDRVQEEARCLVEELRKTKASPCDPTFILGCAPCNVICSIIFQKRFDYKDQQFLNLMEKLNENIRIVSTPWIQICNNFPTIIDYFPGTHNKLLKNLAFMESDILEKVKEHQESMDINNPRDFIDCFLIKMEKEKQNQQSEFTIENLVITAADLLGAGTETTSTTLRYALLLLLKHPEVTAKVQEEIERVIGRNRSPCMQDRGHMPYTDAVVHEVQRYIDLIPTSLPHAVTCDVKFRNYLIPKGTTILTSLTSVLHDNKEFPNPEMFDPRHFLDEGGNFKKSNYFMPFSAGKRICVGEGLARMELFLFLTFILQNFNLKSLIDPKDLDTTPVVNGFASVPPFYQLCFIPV

Row | SMILES | logD [1] | IC50 [2] | microsomal CLint [3] | also measured
1 | FC(F)(F)c1nccc(N[C@H]2C[C@@H](Nc3ccc4nnc(Cl)n4n3)C2)n1 | 2.2 | > 50 µM | 6.9 µL/min/mg | –
2 | CN(c1ccnc(C(F)(F)F)n1)[C@H]1CC[C@@H](Nc2ccc3nnc(Cl)n3n2)CC1 | 3.6 | 1.1 µM | 18 µL/min/mg | –
3 | FC(F)(F)c1nccc(N[C@H]2CC[C@@H](Nc3ccc4ncc(Cl)n4n3)CC2)n1 | 4.3 | 0.4 µM | 9.9 µL/min/mg | –
4 | FC(F)(F)c1nccc(NC[C@H]2C[C@@H](Nc3ccc4nnc(Cl)n4n3)C2)n1 | 2.5 | 18 µM | 23 µL/min/mg | –
5 | FC(F)(F)c1cccc(N[C@H]2CC[C@@H](Nc3ccc4nnc(Cl)n4n3)CC2)c1 | 5.2 | 1.4 µM | 9.2 µL/min/mg | –
6 | FC(F)(F)c1nccc(N[C@H]2CC[C@@H](Nc3ccncn3)CC2)n1 | 1.9 | > 50 µM | 18 µL/min/mg | –
7 | CN(c1ccc2nnc(Cl)n2n1)[C@H]1CC[C@@H](Nc2ccnc(C(F)(F)F)n2)CC1 | 3.5 | 0.5 µM | 12 µL/min/mg | –
8 | FC(F)(F)c1nccc(N[C@H]2CC[C@@H](Nc3ccc4nnc(C5CC5)n4n3)CC2)n1 | 4.5 | 4.5 µM | < 3 µL/min/mg | –
9 | Clc1nnc2ccc(N[C@H]3CC[C@@H](Nc4ccncn4)CC3)nn12 | 0.7 | 31 µM | 25 µL/min/mg | –
10 | FC(F)(F)c1nccc(N[C@@H]2CC[C@H](Nc3ccc4nnc(Cl)n4n3)C2)n1 (racemic) | 3.4 | 1.1 µM | 17 µL/min/mg | –
11 | FC(F)(F)c1nccc(N[C@H]2CC[C@@H](Oc3ccc4nnc(Cl)n4n3)CC2)n1 | 3.5 | 7.2 µM | < 3 µL/min/mg | –
12 | FC(F)(F)c1nccc(O[C@H]2CC[C@@H](Nc3ccc4nnc(Cl)n4n3)CC2)n1 | 3.7 | 1.2 µM | < 3 µL/min/mg | –
13 | FC(F)(F)c1nccc(N[C@H]2CC[C@@H](Nc3ccc4nncn4n3)CC2)n1 | 1.7 | 35 µM | < 3 µL/min/mg | –
14 | FC(F)(F)c1nccc(N[C@H]2CC[C@@H](Nc3ccc4nnc(C(F)(F)F)n4n3)CC2)n1 | 3.8 | 1.8 µM | < 3 µL/min/mg | –
15 | FC(F)(F)c1nccc(NCC2CCN(c3ccc4nnc(Cl)n4n3)CC2)n1 | 2.7 | 23 µM | 31 µL/min/mg | –
16 | FC(F)(F)c1cccc(N[C@H]2CC[C@@H](Nc3ccnc(C(F)(F)F)n3)CC2)c1 | > 5.3 | 1.8 µM | 7.5 µL/min/mg | –
17 | FC(F)(F)c1nccc(NC2CCN(c3ccc4nnc(Cl)n4n3)CC2)n1 | 2.6 | 6.1 µM | 50 µL/min/mg | –

Row | SMILES | logD [1] | IC50 [2] | microsomal CLint [3] | also measured
18 | FC(F)(F)c1nccc(N[C@H]2CC[C@@H](Nc3ccc4nnc(Br)n4n3)CC2)n1 | 2.9 | 1.1 µM | < 3 µL/min/mg | IC50 [4]: 6.1 µM
19 | FC(F)(F)c1nccc(N[C@H]2CC[C@@H](Nc3cnc4ccccc4c3)CC2)n1 | 4.6 | 7.2 µM | 5.2 µL/min/mg | –
20 | FC(F)(F)c1nccc(N[C@H]2C[C@@H](CNc3ccc4nnc(Cl)n4n3)C2)n1 | 2.5 | 17 µM | 36 µL/min/mg | –
21 | FC(F)(F)c1nccc(N[C@H]2CC[C@@H](Nc3ccnc(C(F)(F)F)n3)CC2)n1 | 4.3 | 2.2 µM | < 3 µL/min/mg | CLH [5]: < 1 10^-6uL/min; solubility [6]: 37 µM (≈ 15 µg/mL)
22 | CSc1nnc2ccc(N[C@H]3CC[C@@H](Nc4ccnc(C(F)(F)F)n4)CC3)nn12 | 2.8 | 0.8 µM | 29 µL/min/mg | IC50 [4]: 5.9 µM
23 | COc1ncc(N[C@H]2CC[C@@H](Nc3ccc4nnc(Cl)n4n3)CC2)cc1Cl | 3.8 | 0.6 µM | < 3 µL/min/mg | –
24 | FC(F)(F)c1nccc(N2CCC(Nc3ccc4nnc(Cl)n4n3)CC2)n1 | 2.9 | > 50 µM | 50 µL/min/mg | –
25 | FC(F)(F)c1nccc(N[C@]23CC[C@](Nc4ccc5nnc(Cl)n5n4)(CC2)CC3)n1 | 3 | 4.2 µM | 11 µL/min/mg | –
26 | FC(F)(F)c1nccc(N[C@H]2CC[C@@H](Nc3ccc4cnccc4n3)CC2)n1 | 2.8 | 7.5 µM | 26 µL/min/mg | –
27 | FC(F)(F)c1nccc(N2CCN(c3ccc4nnc(Cl)n4n3)CC2)n1 | 2.4 | > 50 µM | < 3 µL/min/mg | –
28 | FC(F)(F)c1nccc(N[C@H]2CC[C@@H](Nc3ccc4nnc(Cl)n4n3)CC2)n1 | 3.1 | 0.3 µM | < 3 µL/min/mg | IC50 (Cytochrome P450 2C19): 14 µM; solubility [6]: 19 µM (≈ 7.84 µg/mL); IC50 [4]: 3.2 µM; IC50 [7]: 24 µM; IC50 (Cytochrome P450 1A2): > 30 µM; IC50 (Cytochrome P450 2C9): 10 µM; IC50 (Cytochrome P450 2D6): > 30 µM; IC50 (Cytochrome P450 3A4): 18 µM; Papp A→B at 2 h, 10 µM [8]: 44 ×10⁻⁶ cm/s; Vdss [9]: 2.2 L/kg; bioavailability [10]: 72%; half-life [11]: 4 h; AUC [12]: 3.21 µM·h
29 | Nc1nnc2ccc(N[C@H]3CC[C@@H](Nc4ccnc(C(F)(F)F)n4)CC3)nn12 | 1.4 | 26 µM | < 3 µL/min/mg | –
30 | Cc1nnc2ccc(N[C@H]3CC[C@@H](Nc4ccnc(C(F)(F)F)n4)CC3)nn12 | 2.3 | 4.7 µM | < 3 µL/min/mg | –
31 | FC(F)(F)c1cc(N[C@H]2CC[C@@H](Nc3ccc4nnc(Cl)n4n3)CC2)ccn1 | 2.9 | 1.5 µM | 11 µL/min/mg | –
32 | FC(F)(F)c1nccc(N2CCC(CNc3ccc4nnc(Cl)n4n3)CC2)n1 | 2.8 | 6.1 µM | 37 µL/min/mg | –
33 | FC(F)(F)c1nccc(N[C@H]2CC[C@@H](Nc3ncnc4sccc34)CC2)n1 | 2.9 | 5 µM | 22 µL/min/mg | –
